The source of these data is ChEMBL document CHEMBL4308879, “Seco-4-methyl-DCK derivatives as potent chemosensitizers” (Bioorg Med Chem Lett, 2019).

The nature of data set [1]: Cytotoxicity against human T29 cells assessed as survival at 10 uM after 48 hrs by MTT assay relative to control. It is filed as cell-based. The conditions noted are these: read-out: Survival. An outline of the steps: (§1)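 Survival ratio (%) determined from the surviving fraction after treatment. Reported as mean of three independent experiments.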
In general terms: Formazan colour is commonly taken as a measure of viable cells.

The test system of another data set is A2780/Taxol. In words: Reversal ratio of IC50 for paclitaxel-induced cytotoxicity against human A2780/TAX cells in absence of compound to IC50 paclitaxel-induced cytotoxicity against human A2780/TAX cells in presence of compound. In kind it is functional.
Data set [2] can be described thus: Cytotoxicity against HUVEC assessed as survival at 10 uM after 48 hrs by MTT assay relative to control. In kind it is cell-based. The conditions noted are these: human, HUVEC cells; read-out: Survival. An outline of the steps:
as §1

A short description of data set [3]: Cytotoxicity against HOSEC assessed as survival at 10 uM after 48 hrs by MTT assay relative to control. To be noted: human, HOSEC cells; read-out: Survival. An outline of the steps:
as §1

Data set [4] in a line: Cytotoxicity against human A2780/TAX cells assessed as survival at 10 uM after 48 hrs by MTT assay relative to control. It is filed as cell-based, A2780/Taxol. To be noted: read-out: Survival. An outline of the steps: as §1
Data set [5] in a line: Cytotoxicity against human A2780/CDDP cells assessed as survival at 10 uM after 48 hrs by MTT assay relative to control. It is filed as cell-based. To be noted: read-out: Survival. In short, it runs like this: as §1
Data set [6] in a line: Reversal ratio of IC50 for cisplatin-induced cytotoxicity against human A2780/CDDP cells in absence of compound to IC50 for cisplatin-induced cytotoxicity against human A2780/CDDP cells in presence of compound. It is filed as functional.
A short description of data set [7]: Cytotoxicity against human KBV cells assessed as survival at 10 uM after 48 hrs by MTT assay relative to control. In kind it is cell-based. To be noted: read-out: Survival. In short, it runs like this: as §1
The nature of data set [8]: Reversal ratio of IC50 for vincristine-induced cytotoxicity against human KBV cells in absence of compound to IC50 for vincristine-induced cytotoxicity against human KBV cells in presence of compound. In kind it is functional.
A further data set concerns KB. In words: Cytotoxicity against human KB cells after 48 hrs by MTT assay. In kind it is functional, cell-based.
Data set [9] in a line: Resistance ratio of IC50 for human KBV cells to IC50 for human KB cells. In kind it is functional.

As to `CCOc1ccc2c(C)cc(=O)oc2c1COC(=O)c1ccc(Cl)c([N+](=O)[O-])c1`, the viability at 48 h, 10 µM in data set [1] is 72.6%; in [2] it was 81%; in data set [3], 50.1%; in data set [4], 78.7%. The “Ratio IC50” value with A2780/Taxol is given as 31.

In the case of `COc1cc(OC)c(C(=O)OCc2c(OC(C)C)ccc3c(C)cc(=O)oc23)cc1OC`, the viability at 48 h, 10 µM in [1] amounted to 90.9%; in data set [2] it was 72.7%; in [3] it was 86.3%; in data set [4], 106%. Further, in the data set with A2780/Taxol, the “Ratio IC50” value is 161.

On to `Cc1ccc(C(=O)OCc2c(OC(C)C)ccc3c(C)cc(=O)oc23)cc1`, for which the viability at 48 h, 10 µM in data set [1] turned out to be 91.2%; in [2], 75.6%; in data set [3] it was 79.8%; in data set [4], 95.2%. Also, the “Ratio IC50” value with A2780/Taxol was 95.

On to `CCOc1ccc2c(C)cc(=O)oc2c1COC(=O)c1ccc(C(C)(C)C)cc1`, for which the viability at 48 h, 10 µM is 87.1% in data set [1], 76% in [2], 79.8% in [3] and 95.1% in [4]. Moreover, the “Ratio IC50” value with A2780/Taxol is on record as 158.

Regarding `CCOc1ccc2c(C)cc(=O)oc2c1COC(=O)c1cc(OC)c(OC)c(OC)c1`, the viability at 48 h, 10 µM came to 103% in [1], 99.7% in data set [2], 86.7% in data set [3] and 97.6% in data set [4]. In the data set with A2780/Taxol, the “Ratio IC50” value stood at 51.

For the compound `CCOc1ccc2c(C)cc(=O)oc2c1COC(=O)c1ccc(F)cc1`, the viability at 48 h, 10 µM in data set [1] came out at 88.6%; in [2], 87.2%; in [3], 78.3%; in data set [4], 93.4%. In the data set with A2780/Taxol, the “Ratio IC50” value came out at 61.

For `CCOc1ccc2c(C)cc(=O)oc2c1COC(=O)/C=C/c1ccccc1`, the viability at 48 h, 10 µM in data set [1] turned out to be 98.7%; in [2], 84.7%; in [3], 92.2%; in [4] it was 98.9%. Further, the “Ratio IC50” value with A2780/Taxol was 97.

Consider `Cc1cc(=O)oc2c(COC(=O)c3ccc(C(C)(C)C)cc3)c(OC(C)C)ccc12`, for which the viability at 48 h, 10 µM turned out to be 96% in [1], 83.7% in data set [2], 90.6% in data set [3] and 104% in [4]. In the data set with A2780/Taxol, the “Ratio IC50” value is reported as 72.

Turning to `CCOc1ccc2c(C)cc(=O)oc2c1COC(=O)c1ccc(OC)c(OC)c1`, the viability at 48 h, 10 µM in [1] amounted to 86.1%; in [2], 83.4%; in [3], 72%; in [4], 83.1%. The “Ratio IC50” value with A2780/Taxol was 101.

With `Cc1cc(=O)oc2c(COC(=O)c3cccc(N(C)C)c3)c(OC(C)C)ccc12`, the viability at 48 h, 10 µM in data set [1] is 90.8%; in data set [2] it was 84.8%; in data set [3] it was 76%; in data set [4], 102%. Moreover, in the data set with A2780/Taxol, the “Ratio IC50” value is listed as 86.

As for `CCCc1ccc(C(=O)OCc2c(OCC)ccc3c(C)cc(=O)oc23)cc1`, the viability at 48 h, 10 µM in data set [1] was determined as 97.2%; in data set [2], 78.4%; in [3] it was 76%; in [4], 84%. Further, the “Ratio IC50” value with A2780/Taxol stood at 54.

In the case of `CCOc1ccc2c(C)cc(=O)oc2c1COC(=O)c1ccc(C)cc1`, the viability at 48 h, 10 µM in data set [1] came out at 86.1%; in data set [2] it was 77.1%; in data set [3], 64.7%; in data set [4], 95.8%. For the same compound, the “Ratio IC50” value in the data set on A2780/Taxol is 26.

As for `CCOc1ccc2c(C)cc(=O)oc2c1COC(=O)c1cccc(OC)c1`, the viability at 48 h, 10 µM in data set [1] amounted to 83.4%; in [2], 79.8%; in data set [3], 68.4%; in data set [4], 76.5%. For the same compound, in the data set on A2780/Taxol, the “Ratio IC50” value came to 56.

With `Cc1cc(=O)oc2c(COC(=O)/C=C/c3ccccc3)c(OC(C)C)ccc12`, the viability at 48 h, 10 µM stood at 104% in data set [1], 95.9% in data set [2], 105% in [3] and 103% in data set [4]. For the same compound, the “Ratio IC50” value in the data set on A2780/Taxol amounted to 32.

Turning to `COc1ccc(/C=C/C(=O)OCc2c(OC(C)C)ccc3c(C)cc(=O)oc23)cc1`, the viability at 48 h, 10 µM in data set [1] worked out at 90.4%; in data set [2] it was 98.9%; in data set [5] it was 131%; in data set [3], 93.6%; in data set [7], 108%; in data set [4], 98.1%. In addition, the “Ratio IC50” value worked out at 496 in the data set on A2780/Taxol, 0.78 in data set [6] and 1257 in data set [8].

Take `CCOc1ccc2c(C)cc(=O)oc2c1COC(=O)CCc1ccc(OC)cc1`: the viability at 48 h, 10 µM is 91.3% in data set [1], 85% in data set [2], 73.5% in [3] and 101% in data set [4]. In the data set on A2780/Taxol, the “Ratio IC50” value was 6.

For the compound `Cc1cc(=O)oc2c(COC(=O)c3ccc(F)cc3)c(OC(C)C)ccc12`, the viability at 48 h, 10 µM was found to be 85.3% in data set [1], 79.7% in data set [2], 70.5% in data set [3] and 102% in [4]. For the same compound, the “Ratio IC50” value in the data set with A2780/Taxol is on record as 93.

Take `CCOc1ccc2c(C)cc(=O)oc2c1COC(=O)c1c(F)cccc1F`: the viability at 48 h, 10 µM in [1] is 94.6%; in [2] it was 86.3%; in data set [3] it was 78.2%; in [4] it was 101%. In the data set with A2780/Taxol, the “Ratio IC50” value was 72.

As for `CCOc1ccc2c(C)cc(=O)oc2c1COC(=O)/C=C/c1ccc(Cl)cc1`, the viability at 48 h, 10 µM is 106% in data set [1], 101% in data set [2], 90.7% in data set [3] and 102% in [4]. Further, the “Ratio IC50” value in the data set with A2780/Taxol stood at 14.

Consider `COc1ccc(C(=O)OCc2c(OC(C)C)ccc3c(C)cc(=O)oc23)cc1OC`, for which the viability at 48 h, 10 µM amounted to 101% in data set [1], 84.2% in [2], 107% in data set [3] and 102% in data set [4]. The “Ratio IC50” value with A2780/Taxol worked out at 197.

As for `CCCc1ccc(C(=O)OCc2c(OC(C)C)ccc3c(C)cc(=O)oc23)cc1`, the viability at 48 h, 10 µM in data set [1] was 92.7%; in data set [2], 82.2%; in data set [3] it was 87.5%; in data set [4], 101%. In addition, the “Ratio IC50” value with A2780/Taxol came out at 45.

Take `CCOc1ccc2c(C)cc(=O)oc2c1COC(=O)c1cccc(N(C)C)c1`: the viability at 48 h, 10 µM is 106% in [1]; 96.3% in data set [2]; 117% in [5]; 97.2% in [3]; 104% in data set [7]; 97% in data set [4]. Moreover, the entries for the “Ratio IC50” value (in the data set on A2780/Taxol; in data set [6]; in data set [8]) were 224, 0.83 and 314, respectively.

`Cc1cc(=O)oc2c(CO)c(OC(C)C)ccc12`: the viability at 48 h, 10 µM turned out to be 88.6% in data set [1], 84.7% in data set [2], 80.2% in data set [3] and 94.6% in data set [4].

Take `CCOc1ccc2c(C)cc(=O)oc2c1COC(=O)c1cc(OC)c(OC)cc1OC`: the viability at 48 h, 10 µM in data set [1] came out at 89.5%; in data set [2] it was 88.8%; in [3] it was 78.2%; in [4], 84.1%. Moreover, the “Ratio IC50” value with A2780/Taxol is listed as 47.

`COc1cc(C(=O)OCc2c(OC(C)C)ccc3c(C)cc(=O)oc23)cc(OC)c1OC`: the viability at 48 h, 10 µM in [1] is 81.5%; in data set [2], 73.1%; in [5] it was 65.5%; in [3], 61.7%; in data set [7] it was 96.1%; in [4], 94.6%. Also, the “Ratio IC50” value was found to be 354 with A2780/Taxol, 0.86 in data set [6] and 134 in [8].

For the compound `CCOc1ccc2c(C)cc(=O)oc2c1COC(=O)/C=C/c1ccc(OC)cc1`, the viability at 48 h, 10 µM in [1] worked out at 98.9%; in [2] it was 93.8%; in data set [5] it was 123%; in data set [3], 84.9%; in data set [7], 105%; in data set [4] it was 83.6%. The “Ratio IC50” value is on record as 735 in the data set on A2780/Taxol, 0.76 in data set [6] and 793 in data set [8].

A word on the IC50: it is the point on the concentration scale where inhibition reaches its midpoint. In turn, `CC[C@]1(O)C[C@H]2CN(CCc3c([nH]c4ccccc34)[C@@](C(=O)OC)(c3cc4c(cc3OC)N(C=O)[C@H]3[C@@](O)(C(=O)OC)[C@H](OC(C)=O)[C@]5(CC)C=CCN6CC[C@]43[C@@H]65)C2)C1` [VINCRISTINE] yielded an IC50 with KB of 0.21 nM. Besides, the “Ratio IC50” value in data set [9] was 3173.
